Consider 23 compounds from ChEMBL document CHEMBL1136075, “Synthesis of the novel liqustrazine derivatives and Their protective effect on injured vascular endothelial cell damaged by hydrogen peroxide” (2003).

Calls of active or inactive are those of the source. The calls are words filed in the database; no cut-off is given here.

For one assay, the system named is HUVEC. The experiment in a line: Maximum stimulation of proliferation rate of human umbilical vascular endothelial cells (HUVECs) by the compound at a concentration of 0.6 mM. The class given is functional. A digest of the protocol:
(§1)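 Cultured human umbilical vein endothelial cells (normal, uninjured) exposed to compound over 0.1–1.5 mmol L⁻¹; viability by MTT, absorbance at 570 nm. Proliferation rate P(%) = (A − A0)/A0, with A0 the vehicle-treated control wells. The maximum P over the concentrations tested is reported. Mean ± SEM, n=6 wells.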
Compound `Cc1nc(C)c(COC(=O)c2ccccc2Cl)nc1C` yielded a Pmax of 32.1%.
Same read-out and setting: as for `Cc1nc(C)c(COC(=O)c2ccccc2)nc1C`, the figure is 37%; as for `Cc1nc(C)c(CO)nc1C`, 28.03%; as for `Cc1nc(C)c(COC(=O)/C=C/c2ccccc2)nc1C`, 77.32%.
In turn, `Cc1nc(C)c(C)nc1C` [LIGUSTRAZINE] came in with a Pmax of 20.66%.
Same read-out and setting: as for `Cc1nc(C)c(COC(=O)c2ccco2)nc1C`, the figure is 69.39%.

A further assay has as its system HUVEC. The experiment in a line: Maximum stimulation of proliferation rate of human umbilical vascular endothelial cells (HUVECs) by the compound at a concentration of 0.1-1.5 mM; NA is not active. The class given is functional, cell-based. A digest of the protocol:
as §1
Take `Cc1nc(C)c(COC(=O)c2ccc(Br)cc2Br)nc1C`: the Pmax entry was “inactive”.
Take `Cc1nc(C)c(COC(=O)c2ccc(Br)cc2)nc1C`: the Pmax entry was “inactive”.

The next assay relates to HUVEC. The experiment in a line: Maximum stimulation of proliferation rate of human umbilical vascular endothelial cells (HUVECs) by the compound at a concentration of 1.5 mM. Type of assay: functional. The method in brief:
as §1
With `Cc1nc(C)c(COC(=O)c2ccccc2I)nc1C`, the Pmax was 61.36%.

Another assay deals with HUVEC. The experiment in a line: Maximum stimulation of proliferation rate of human umbilical vascular endothelial cells (HUVECs) by the compound at a concentration of 0.1 mM. Type of assay: functional. A digest of the protocol:
as §1
For the compound `COc1ccc(/C=C/C(=O)OCc2nc(C)c(C)nc2C)cc1`, the Pmax is given as 75.45%.
The compound `COc1ccc(/C=C/C(=O)OCc2nc(C)c(C)nc2C)c(OC)c1` returned a Pmax of 70.16%.
Still for that read-out and setting: as for `Cc1nc(C)c(COC(=O)c2cccc(Cl)c2)nc1C`, the figure is 59.32%; as for `Cc1nc(C)c(COC(=O)c2ccc(Cl)cc2)nc1C`, 82.55%.
On to `Cc1nc(C)c(COC(=O)C(C)(C)Oc2ccc(Cl)cc2)nc1C`, for which the Pmax amounted to 87.85%.
Still for that read-out and setting: as for `COc1ccccc1C(=O)OCc1nc(C)c(C)nc1C`, the figure is 71.95%; as for `COc1ccc(C(=O)OCc2nc(C)c(C)nc2C)cc1`, 66.04%; as for `CC(=O)Oc1ccccc1C(=O)OCc1nc(C)c(C)nc1C`, 70.88%.
The same measure, in the same setting: as for `Cc1nc(C)c(COC(=O)Cc2ccccc2)nc1C`, the figure is 76.11%.
`Cc1nc(C)c(COC(=O)c2cccnc2)nc1C` gave a Pmax of 88.57%.
Same read-out and setting: as for `Cc1nc(C)c(COC(=O)CCc2ccccc2)nc1C`, the figure is 80.54%; as for `COc1ccc(C(=O)OCc2nc(C)c(C)nc2C)cc1OC`, 52.95%; as for `COc1cc(/C=C/C(=O)OCc2nc(C)c(C)nc2C)ccc1O`, 83.87%.
Same read-out and setting: under `COc1cc(C(=O)OCc2nc(C)c(C)nc2C)cc(OC)c1OC` stands 45.8%.
